# Reference: ChEMBL document CHEMBL1909504, “New series of isoniazid hydrazones linked with electron-withdrawing substituents” (Eur J Med Chem, 2011)
# What was measured:
# [1] = tested on: Mycobacterium tuberculosis; assay: Antimycobacterial activity against Mycobacterium tuberculosis CNTC My 331/88 ATCC 27294 after 14 days; assay type: functional; conditions: CNTC My 331/88 ATCC 27294, 336 h
# Method in brief: (§1)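 Sula semi-synthetic medium at 37 °C. Compounds were dissolved in DMSO (max. 5% DMSO in water) and added to the medium at 1000, 500, 250, 125, 62, 31, 16, 8, 4, 2 and 1 μmol L⁻¹. MIC was read after 7, 14 and 21 days of incubation at 37 °C. Strains came from the Czech National Collection of Type Cultures.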
# [2] = tested on: Mycobacterium tuberculosis; assay: Antimycobacterial activity against Mycobacterium tuberculosis CNTC My 331/88 ATCC 27294 after 21 days; assay type: functional; conditions: CNTC My 331/88 ATCC 27294, 504 h; method in brief: as §1
# [3] = tested on: Mycobacterium avium; assay: Antimycobacterial activity against Mycobacterium avium CNTC My 330/88 after 14 days; assay type: functional; conditions: CNTC My 330/88, 336 h; method in brief: as §1
# [4] = tested on: Mycobacterium avium; assay: Antimycobacterial activity against Mycobacterium avium CNTC My 330/88 after 21 days; assay type: functional; conditions: CNTC My 330/88, 504 h; method in brief: as §1
# [5] = tested on: Mycobacterium kansasii; assay: Antimycobacterial activity against Mycobacterium kansasii CNTC My 335/80 after 7 days; assay type: functional; conditions: 168 h
# Method in brief: (§2)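 MIC in Sula semi-synthetic medium at 37 °C. M. kansasii 6509/96 is a clinical isolate; M. kansasii CNTC My 235/80 comes from the Czech national collection. Compounds were dissolved in DMSO (max. 5% DMSO in water) and tested at 1000, 500, 250, 125, 62, 31, 16, 8, 4, 2 and 1 μmol L⁻¹. MIC was read after 7, 14 and 21 days.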
# [6] = tested on: Mycobacterium kansasii; assay: Antimycobacterial activity against Mycobacterium kansasii CNTC My 335/80 after 14 days; assay type: functional; conditions: 336 h; method in brief: as §2
# [7] = tested on: Mycobacterium kansasii; assay: Antimycobacterial activity against Mycobacterium kansasii CNTC My 335/80 after 21 days; assay type: functional; conditions: 504 h; method in brief: as §2
# [8] = tested on: Mycobacterium kansasii; assay: Antimycobacterial activity against Mycobacterium kansasii 6509/96 isolate after 7 days; assay type: functional; conditions: 6509/96, 168 h; method in brief: as §2
# [9] = tested on: Mycobacterium kansasii; assay: Antimycobacterial activity against Mycobacterium kansasii 6509/96 isolate after 14 days; assay type: functional; conditions: 6509/96, 336 h; method in brief: as §2
# [10] = tested on: Mycobacterium kansasii; assay: Antimycobacterial activity against Mycobacterium kansasii 6509/96 isolate after 21 days; assay type: functional; conditions: 6509/96, 504 h; method in brief: as §2
# [11] = tested on: HepG2; assay: Cytotoxicity against human HepG2 cells by MTT assay; assay type: cell-based
# Method in brief: (§3)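 MTT viability assay in RPMI-1640 without phenol red with 10% FCS and 2 mM L-glutamine, at 37 °C and 5% CO₂. HepG2 seeded at 5×10³ cells/well; fresh human PBMC at 2.0×10⁵ cells/well. After 24 h, cells were exposed overnight in serum-free medium, then given MTT (2 mg mL⁻¹) for 4 h. Formazan dissolved in DMSO, OD540 minus OD620, compared with untreated controls. IC50 taken from dose-response curves; two independent experiments, 4–8 parallels.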
# [12] = tested on: PBMC; assay: Cytotoxicity against human PBMC by MTT assay; assay type: cell-based; method in brief: as §3
# [13] = Selectivity index, ratio of IC50 for human HepG2 cells to MIC for Mycobacterium tuberculosis CNTC My 331/88 ATCC 27294; assay type: functional
# Method in brief: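 HepG2 human hepatoma cells in RPMI-1640 without phenol red with 10% FCS, 2 mM L-glutamine and gentamycin, at 37 °C and 5% CO₂. Seeded at 5×10³ cells/well and grown 24 h, then treated overnight in serum-free medium. Read-out was MTT (4 h), formazan dissolved in DMSO, OD540 minus OD620. IC50 was taken from dose-response curves, two experiments with 4–8 parallels. MIC was measured in Sula medium.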
# [14] = Stability of compound in 0.01 M HCl buffer assessed as pseudo-first order rate constant at pH 2 by UV-vis spectroscopic analysis; assay type: physicochemical
# Method in brief: (§4)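 Hydrolytic stability followed by diode-array UV-vis at 37 ± 0.1 °C on ca. 5×10⁻⁵ mol L⁻¹ solutions. Ionic strength was set to 1 mol L⁻¹ with KCl; buffer pH was checked with a glass electrode. Spectra recorded over 200–500 nm with time. Pseudo-first-order k_obs was fitted from the absorbance-time curve at 267 nm.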
# [15] = Stability of compound in 0.007 M HCl buffer assessed as pseudo-first order rate constant at pH 2.16 by UV-vis spectroscopic analysis; assay type: physicochemical; method in brief: as §4
# [16] = Stability of compound in 0.005 M HCl buffer assessed as pseudo-first order rate constant at pH 2.3 by UV-vis spectroscopic analysis; assay type: physicochemical; method in brief: as §4
# [17] = Stability of compound in 0.001 HCl buffer assessed as pseudo-first order rate constant at pH 3 by UV-vis spectroscopic analysis; assay type: physicochemical; method in brief: as §4
# [18] = Stability of compound in 0.0005 HCl buffer assessed as pseudo-first order rate constant at pH 3.3 by UV-vis spectroscopic analysis; assay type: physicochemical; method in brief: as §4
# [19] = Stability of compound in methoxyacetate buffer assessed as pseudo-first order rate constant at pH 3.35 by UV-vis spectroscopic analysis; assay type: physicochemical; method in brief: as §4
# [20] = Stability of compound in acetate buffer assessed as pseudo-first order rate constant at pH 4.55 by UV-vis spectroscopic analysis; assay type: physicochemical; method in brief: as §4
# [21] = Stability of compound in phosphate buffer assessed as pseudo-first order rate constant at pH 5.81 by UV-vis spectroscopic analysis; assay type: physicochemical; method in brief: as §4
# [22] = Stability of compound in imidazole buffer assessed as pseudo-first order rate constant at pH 7.23 by UV-vis spectroscopic analysis; assay type: physicochemical; method in brief: as §4
# [23] = Stability of compound in N-Methylmorpholine buffer assessed as pseudo-first order rate constant at pH 7.86 by UV-vis spectroscopic analysis; assay type: physicochemical; method in brief: as §4
# [24] = Stability of compound in TRIS buffer assessed as pseudo-first order rate constant at pH 8.92 by UV-vis spectroscopic analysis; assay type: physicochemical; method in brief: as §4
# [25] = Stability of compound in carbonate buffer assessed as pseudo-first order rate constant at pH 9.71 by UV-vis spectroscopic analysis; assay type: physicochemical; method in brief: as §4
# [26] = Stability of compound in 0.005 M KOH buffer assessed as pseudo-first order rate constant at pH 11.7 by UV-vis spectroscopic analysis; assay type: physicochemical; method in brief: as §4
# [27] = Stability of compound in 0.1 M KOH buffer assessed as pseudo-first order rate constant at pH 13 by UV-vis spectroscopic analysis; assay type: physicochemical; method in brief: as §4
Structure (SMILES),MIC [1] [µM],MIC [2] [µM],MIC [3] [µM],MIC [4] [µM],MIC [5] [µM],MIC [6] [µM],MIC [7] [µM],MIC [8] [µM],MIC [9] [µM],MIC [10] [µM],also measured
COc1ccc(N/C=N/NC(=O)c2ccncc2)cc1,2,4,500,500,250,500,1000,16,16,32,
O=C(N/N=C/Nc1ccc(F)c(F)c1)c1ccncc1,2,2,250,250,250,500,1000,8,16,32,
O=C(N/N=C/Nc1cccc([N+](=O)[O-])c1)c1ccncc1,2,2,250,500,125,250,500,8,16,16,
O=C(N/N=C/Nc1cc(Cl)ccc1O)c1ccncc1,2,2,500,500,125,250,250,8,16,32,IC50 [11]: 21.8 µM; IC50 [12]: 75 µM; Ratio [13]: 10.9
O=C(N/N=C/Nc1ccc(Br)c(F)c1)c1ccncc1,1,1,250,250,62.5,250,250,8,8,16,IC50 [11]: 162 µM; IC50 [12]: 326 µM; Ratio [13]: 162; Activity [14]: 0.00285 s⁻¹; Activity [15]: 0.00192 s⁻¹; Activity [16]: 0.0017 s⁻¹; Activity [17]: 0.000514 s⁻¹; Activity [18]: 0.000322 s⁻¹; Activity [19]: 0.000425 s⁻¹; Activity [20]: 0.000114 s⁻¹; Activity [21]: 0.000071 s⁻¹; Activity [22]: 0.000013 s⁻¹; Activity [23]: 0.000012 s⁻¹; Activity [24]: 0.000055 s⁻¹; Activity [25]: 0.0000445 s⁻¹; Activity [26]: 0.00011 s⁻¹; Activity [27]: 0.0000691 s⁻¹
O=C(N/N=C/Nc1ccc(F)c(Cl)c1)c1ccncc1,1,2,250,500,250,1000,> 1000,16,16,32,
O=C(N/N=C/Nc1cccc(Cl)c1)c1ccncc1,1,1,500,1000,125,500,500,16,16,16,
O=C(N/N=C/Nc1ccc(Cl)cc1)c1ccncc1,1,1,500,1000,125,250,1000,16,32,32,
O=C(N/N=C/Nc1ccc(C(F)(F)F)cc1)c1ccncc1,2,2,500,1000,250,500,1000,32,32,32,
O=C(N/N=C/Nc1ccc(Cl)c(Cl)c1)c1ccncc1,1,2,250,250,250,500,500,8,16,16,
